ChEMBL document CHEMBL1641525, “Antiproliferative and apoptotic sesquiterpene lactones from Carpesium faberi” (Bioorg Med Chem Lett, 2011)
Converted amounts (≈) assume the structure as drawn. The source made the active and inactive calls. The rule behind the calls is not given here.

Assays:
MCF7 [1] = experiment: Antiproliferative activity against human MCF7 cells after 48 hrs by MTT assay; type: functional, cell-based; settings: MCF7, 48 h
Outline: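 MCF-7 (ATCC) grown in DMEM + 10% heat-inactivated FBS, penicillin/streptomycin, 37 °C, 5% CO2. Exponential cells seeded 4.0×10^3/well; after 24 h treated with a range of concentrations for 48 h in the dark. Medium refreshed, then MTT (1 mg/mL) for 4 h; formazan dissolved in DMSO, OD 570 nm. 0.5% DMSO negative control. IC50 from log concentration–viability curves.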

MCF7 [2] = experiment: Cell cycle arrest in human MCF7 cells assessed as accumulation at G2/M phase at IC50 concentration after 24 hrs using propidium iodide staining by flow cytometry; type: functional, cell-based
MCF7 [3] = experiment: Cell cycle arrest in human MCF7 cells assessed as accumulation at sub-G1 phase at IC50 concentration after 24 hrs using propidium iodide staining by flow cytometry; type: functional

SMILES	IC50 (MCF7 [1])	Activity (MCF7 [2])	Activity (MCF7 [3])
C=C1C(=O)O[C@@H]2C[C@@H](C)[C@@H]3CCC(=O)[C@@]3(C)C[C@H]12	3.9 µg/mL (≈ 15.7 µM)		
C=C1C[C@H](O)C[C@]2(C)C[C@H]3OC(=O)[C@@H](C)[C@H]3C[C@@]12O	> 50 µg/mL		
C[C@@H]1C[C@@H]2OC(=O)[C@@H](C)[C@H]2C[C@]2(C)[C@@H](O[C@@H]3O[C@H](CO)[C@@H](O)[C@H](O)[C@H]3O)CC[C@@H]12	> 50 µg/mL		
C=C1C(=O)O[C@H]2C[C@@H](C)[C@@H]3CC[C@H](O)[C@@]3(C)[C@@H](O)[C@H]12 [CARABROLACTONE B]	10.7 µg/mL (≈ 40.2 µM)		
C=C1C(=O)O[C@H]2C[C@@](C)(O)C3=CC[C@](C)(O)[C@@H]3C[C@H]12 [GUAIANOLIDE]	31.7 µg/mL (≈ 120 µM)	Active	> 5%
C/C(=C\CO)CCC[C@H](C)CCC[C@H](C)CCCC(C)C [TRANS-PHYTOL]	> 50 µg/mL		
C=C1C(=O)O[C@@H]2C[C@](C)(O)C3=CC[C@@](C)(O)[C@@H]3C[C@H]12	26.5 µg/mL (≈ 100 µM)		
C[C@@H]1C(=O)O[C@@H]2C[C@@]3(C)O[C@@H]3C[C@H](O)[C@@]3(C)O[C@@H]3C[C@H]12 [CARABROLACTONE A]	> 50 µg/mL		
COc1cccc2c1C(=O)c1c(O)c3c(c(O)c1C2=O)C[C@@](O)(C(C)=O)C[C@@H]3O[C@H]1C[C@H](N)[C@H](O)[C@H](C)O1 [DAUNORUBICIN]	0.5 µg/mL (≈ 0.948 µM)		
C/C(=C\CO)CC[C@@H]1[C@@]2(C)CCCC(C)(C)[C@@H]2CC[C@@]1(C)O	18.6 µg/mL (≈ 60.3 µM)		
O=c1[nH]cc(F)c(=O)[nH]1 [FLUOROURACIL]	14.1 µg/mL (≈ 108 µM)		
C=C1C(=O)O[C@H]2C[C@@H](C)[C@@H]3CC[C@H](O)[C@@]3(C)C[C@H]12 [PSEUDOGUAIANOLIDE]	9.8 µg/mL (≈ 39.1 µM)	Active	
C=C1C(=O)O[C@@H]2C[C@](C)(O)C3=CC[C@](C)(O)[C@@H]3C[C@H]12	38.8 µg/mL (≈ 147 µM)		
C=C1C(=O)O[C@@H]2C[C@@]3(C)C[C@@H](O)CC(=C)[C@@H]3C[C@H]12 [IVALIN]	12.5 µg/mL (≈ 50.3 µM)		
C=C1C(=O)O[C@H]2C=C(C)[C@@H]3CC[C@](C)(O)[C@@H]3C[C@H]12 [4-EPI-ISOINUVISCOLIDE]	16.3 µg/mL (≈ 65.6 µM)		
C=C1C(=O)O[C@H]2C[C@](C)(O)C3=CC[C@](C)(O)[C@@H]3C[C@H]12	31.9 µg/mL (≈ 121 µM)		
C=C1C(=O)O[C@@H]2C[C@@]3(C)CCCC(=C)[C@]3(O)C[C@H]12 [TELEKIN]	3 µg/mL (≈ 12.1 µM)	Active	
C=C1C(=O)O[C@@H]2C[C@]3(C)[C@@H](CC[C@H](C)OC(C)=O)[C@@H]3C[C@H]12	9.4 µg/mL (≈ 32.2 µM)	Active	> 5%
C=C1C(=O)O[C@@H]2C[C@H](C)C(CCC(C)=O)=CC[C@H]12 [TOMENTOSIN]	> 50 µg/mL		
